Published values collected from several papers.
Protocols differ between the studies behind these lines.
Target: Mitogen-activated protein kinase 8 (MAPK8, Homo sapiens, UniProt P45983)

C#Cc1n[nH]c2c(-c3cn([C@@H](C)c4ccccc4)c(=O)[nH]c3=O)cc(F)cc12
inhibition (enzyme activity, inhibitor; 0.1 µM): 1.5%

N#CC1(c2ccccn2)CCN(Cc2cc(C(=O)O)c(=O)n3ccccc23)CC1
remaining binding (cell-free assay, competition with immobilised ligand; 1 µM): 85%

Cn1cc(-c2cc(F)cc(N3CCn4c(cc5c4CCCC5)C3=O)c2CO)cc(Nc2ccc(N3CCN(C4COC4)CC3)cn2)c1=O
inhibition (enzyme activity, inhibitor; 0.1 µM): -1%

O=c1[nH]c2ccccc2n1C1CCN(Cc2ccc(-c3[nH]c4cc5ncnc5cc4nc3-c3ccccc3)cc2)CC1
remaining signal (cell-free assay; 0.5 µM): 89.6%

COc1ncccc1-c1cnn2ccc(N3CCN(C(=O)OC(C)C)CC3)nc12
remaining binding (binding, competition with immobilised ligand; 1 µM): 100%

CC(C)(C)c1cc(C=C(C#N)C#N)cc(Br)c1O
remaining activity (enzyme activity, inhibitor; 0.5 µM): 90.4%

Nc1ncc(-c2nc(N3CCOCC3)nc(N3CCOCC3)n2)c(C(F)F)n1
remaining binding (binding, competition with immobilised ligand; 10 µM): 86%

Cn1cncc1[C@](O)(COc1ccc(C#N)cc1-c1ccc(OC(F)(F)F)cc1)c1ccc(C#N)cc1
remaining binding (cell-free assay, competition with immobilised ligand; 1 µM): 100%

Cn1cc(-c2cccc(N3CCc4c(sc5c4CC(C)(C)C5)C3=O)c2CO)cc(Nc2ccncn2)c1=O
inhibition (enzyme activity, inhibitor; 1 µM): 1%

Cc1nn(C)cc1-c1nc2c(N3CCN(Cc4ccc(Cl)cc4)CC3)c(Cl)cnc2[nH]1
remaining binding (binding, competition with immobilised ligand; 1 µM): 93%

C#Cc1n[nH]c2c(-c3cn(C(C)c4ccccn4)c(=O)[nH]c3=O)cc(F)cc12 (centres unmarked)
inhibition (enzyme activity, inhibitor; 1 µM): -4.2%
